In ChEMBL document CHEMBL1131181, “Abasic analogues of TSAO-T as the first sugar derivatives that specifically inhibit HIV-1 reverse transcriptase” (J Med Chem, 1998):

Experiments:
[1] = test system: CCRF-CEM; assay: compound was tested for cytostatic concentration against mock infected cells of CEM cell line; format: functional; conditions: Homo sapiens
Summary of the method: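 Uninfected CEM cells at 250 000 cells/mL were cultured with compound dilutions for 4 days at 37 °C. CC₅₀ is the concentration that inhibits CEM cell proliferation by 50%.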

[2] = test system: Human immunodeficiency virus 1; assay: In vitro antiviral activity against HIV-1 (IIIB) in CEM (human leukemia) cells.; format: functional, organism-based; conditions: Human immunodeficiency virus 1, CCRF-CEM
Summary of the method: (§1)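 CEM cells at 250 000 cells/mL were infected with HIV-1(III_B) or HIV-2(ROD) at 100 CCID₅₀/mL, then added to compound dilutions. After 4 days at 37 °C, cultures were scored for syncytium formation. EC₅₀ is the concentration that inhibits syncytium formation by 50%.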

[3] = test system: Human immunodeficiency virus 2; assay: In vitro antiviral activity against HIV-2 (ROD) in CEM (human leukemia) cells.; format: functional, organism-based; conditions: Human immunodeficiency virus 2, CCRF-CEM; summary of the method: as §1
[4] = test system: MT4; assay: Cytostatic concentration test against mock infected human cells of MT-4 cell line; format: functional
Summary of the method: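 MT-4 cells at 5 × 10⁵ cells/mL, mock-infected, combined with compound dilutions and held 5 days at 37 °C. Viable cells were counted in a blood-cell-counting chamber after Trypan blue staining. CC₅₀ is the concentration that cuts the viable cell number by 50%.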

[5] = test system: MT4; assay: compound was tested for antiviral activity against HIV-2 ([…]) in MT-4 cell line, activity expressed as concentration required to protect 50% of the virus-infected cells against destruction by the virus.; format: functional, cell-based; conditions: Homo sapiens
[6] = test system: Human immunodeficiency virus 1; assay: compound was tested for antiviral activity against HIV-1 (3B) in MT-4 cell line, activity expressed as concentration required to protect 50% of the virus-infected cells against destruction by the virus.; format: functional, organism-based; conditions: Human immunodeficiency virus 1, MT4

| Compound | CC50 [1] [µM] | EC50 [2] [µM] | EC50 [3] [µM] | CC50 [4] [µM] | EC50 [5] [µM] | EC50 [6] [µM] |
| --- | --- | --- | --- | --- | --- | --- |
| CC(C)(C)[Si](C)(C)OC[C@H]1O[C@H](NC(=O)Nc2ccccc2)[C@H](O[Si](C)(C)C(C)(C)C)[C@]12OS(=O)(=O)C=C2N | 4.2 | 0.65 | > 2 | 4.3 | > 2 | 0.59 |
| CC(=O)NC(=O)N[C@@H]1O[C@H](CO[Si](C)(C)C(C)(C)C)[C@@]2(OS(=O)(=O)C=C2N)[C@H]1O[Si](C)(C)C(C)(C)C | 15 | 0.65 | > 10 | 26 | > 10 | 0.89 |
| CC(C)(C)[Si](C)(C)OC[C@H]1O[C@@H](NC(=O)NC(=O)c2ccccc2)[C@H](O[Si](C)(C)C(C)(C)C)[C@]12OS(=O)(=O)C=C2N | 48 | 7 | > 50 | 90 | > 50 | 16 |
| CC(C)(C)[Si](C)(C)OC[C@H]1O[C@H](NC(=O)NC(=O)c2ccccc2)[C@H](O[Si](C)(C)C(C)(C)C)[C@]12OS(=O)(=O)C=C2N | 24 | > 250 | > 250 | > 250 | > 250 | > 250 |
| CC(C)(C)[Si](C)(C)OC[C@H]1O[C@@H](NC(=S)Nc2ccccc2)[C@H](O[Si](C)(C)C(C)(C)C)[C@]12OS(=O)(=O)C=C2N | 4.1 | > 2 | > 2 | 3.7 | > 2 | > 2 |
| CC(C)(C)[Si](C)(C)OC[C@H]1O[C@@H](OCc2ccccc2)[C@H](O[Si](C)(C)C(C)(C)C)[C@@]12OS(=O)(=O)C=C2N | 11 | > 6.4 | > 6.4 | 13 | > 6.4 | 4.6 |
| CC(C)(C)[Si](C)(C)OC[C@H]1O[C@H](NC(N)=O)[C@H](O[Si](C)(C)C(C)(C)C)[C@]12OS(=O)(=O)C=C2N | 203 | 57 | > 50 | > 250 | > 250 | > 250 |
| COC(=O)c1ccccc1NC(=O)N[C@H]1O[C@H](CO[Si](C)(C)C(C)(C)C)[C@@]2(OS(=O)(=O)C=C2N)[C@H]1O[Si](C)(C)C(C)(C)C | 22 | 4.5 | > 10 | 26 | > 10 | 5.3 |
| CCNC(=O)N[C@@H]1O[C@H](CO[Si](C)(C)C(C)(C)C)[C@@]2(OS(=O)(=O)C=C2N)[C@H]1O[Si](C)(C)C(C)(C)C.CCNC(=O)N[C@H]1O[C@H](CO[Si](C)(C)C(C)(C)C)[C@@]2(OS(=O)(=O)C=C2N)[C@H]1O[Si](C)(C)C(C)(C)C | 20 | > 10 | > 10 | 19 | > 10 | > 10 |
| COC1OC(CO[Si](C)(C)C(C)(C)C)C2(OS(=O)(=O)C=C2N)C1O[Si](C)(C)C(C)(C)C (stereo not given) | – | – | – | > 200 | > 200 | 21 |
| CC(C)(C)[Si](C)(C)OC[C@H]1O[C@@H](N)[C@H](O[Si](C)(C)C(C)(C)C)[C@]12OS(=O)(=O)C=C2N | 16 | > 10 | > 10 | 21 | > 10 | > 10 |
| CC(C)(C)[Si](C)(C)OC[C@H]1O[C@@H](n2ccc(=O)[nH]c2=O)[C@H](O[Si](C)(C)C(C)(C)C)C12OS(=O)(=O)C=C2N (stereo not given in full) | – | – | – | 13 | > 20 | 0.18 |
| CC(C)(C)[Si](C)(C)OC[C@H]1O[C@@H](NC(N)=O)[C@H](O[Si](C)(C)C(C)(C)C)[C@]12OS(=O)(=O)C=C2N | > 250 | 90 | > 50 | > 250 | > 250 | 90 |
| CC(=O)N[C@@H]1O[C@H](CO[Si](C)(C)C(C)(C)C)[C@@]2(OS(=O)(=O)C=C2N)[C@H]1O[Si](C)(C)C(C)(C)C | – | 2.6 | > 8 | 13 | > 8 | 2.6 |
| C=C(C)C(=O)NC(=O)N[C@@H]1O[C@H](CO[Si](C)(C)C(C)(C)C)[C@@]2(OS(=O)(=O)C=C2N)[C@H]1O[Si](C)(C)C(C)(C)C | 6.1 | 0.56 | > 6.5 | 8.6 | > 6.5 | 0.59 |
| COC(=O)c1ccccc1NC(=O)N[C@@H]1O[C@H](CO[Si](C)(C)C(C)(C)C)[C@@]2(OS(=O)(=O)C=C2N)[C@H]1O[Si](C)(C)C(C)(C)C | 3.8 | > 2 | > 2 | 17 | > 2 | 3.1 |
| C=C(C)C(=O)NC(=O)N[C@H]1O[C@H](CO[Si](C)(C)C(C)(C)C)[C@@]2(OS(=O)(=O)C=C2N)[C@H]1O[Si](C)(C)C(C)(C)C | 6.4 | > 6.5 | > 6.5 | 2.7 | > 1.3 | > 1.3 |
| CC(C)(C)[Si](C)(C)OC[C@H]1O[C@@H](N=[N+]=[N-])[C@H](O[Si](C)(C)C(C)(C)C)[C@]12OS(=O)(=O)C=C2N | > 200 | > 200 | > 200 | > 200 | > 200 | > 200 |
| CSc1ccc(NC(=O)N[C@@H]2O[C@H](CO[Si](C)(C)C(C)(C)C)[C@@]3(OS(=O)(=O)C=C3N)[C@H]2O[Si](C)(C)C(C)(C)C)cc1 | 22 | 5 | > 10 | 29 | > 10 | 4.5 |
| CC(C)(C)[Si](C)(C)OC[C@H]1O[C@@H](N2CCC(=O)NC2=O)[C@H](O[Si](C)(C)C(C)(C)C)[C@]12OS(=O)(=O)C=C2N | 19 | 0.31 | – | 21 | > 2 | 0.92 |
| Cc1cn([C@@H]2O[C@H](CO[Si](C)(C)C(C)(C)C)C3(OS(=O)(=O)C=C3N)[C@H]2O[Si](C)(C)C(C)(C)C)c(=O)[nH]c1=O (stereo not given in full) | – | 0.06 | > 20 | 14 | > 20 | 0.06 |
| CSc1ccc(NC(=O)N[C@H]2O[C@H](CO[Si](C)(C)C(C)(C)C)[C@@]3(OS(=O)(=O)C=C3N)[C@H]2O[Si](C)(C)C(C)(C)C)cc1 | 6.4 | > 2 | > 2 | 17 | > 10 | 4.2 |
| CC(C)(C)[Si](C)(C)OC[C@H]1O[C@@H](OCc2ccccc2)[C@H](O[Si](C)(C)C(C)(C)C)[C@]12OS(=O)(=O)C=C2N | 11 | > 6.4 | > 6.4 | 12 | > 6.4 | 4.9 |
| CC(=O)N[C@H]1O[C@H](CO[Si](C)(C)C(C)(C)C)[C@@]2(OS(=O)(=O)C=C2N)[C@H]1O[Si](C)(C)C(C)(C)C | – | > 8 | > 8 | 16 | > 8 | > 8 |
| CC(C)(C)[Si](C)(C)OC[C@H]1O[C@@H](NC(=O)Nc2ccccc2)[C@H](O[Si](C)(C)C(C)(C)C)[C@]12OS(=O)(=O)C=C2N | 10 | > 10 | > 10 | 14 | > 10 | 5.1 |
